Experimental data: ChEMBL document CHEMBL2203131, “An unusually cold active nitroreductase for prodrug activations” (Bioorg Med Chem, 2012)

Assays:
[1] = system: Staphylococcus saprophyticus; assay: Activity of Staphylococcus saprophyticus ATCC 15305 Ssap-NtrB assessed as residual activity measured for 10 mins at 15 degC by spectrophotometric analysis
[2] = Ratio of apparent Kcat to apparent Km for Bacillus amyloliquefaciens CAMR 0454 ywrO-mediated prodrug conversion using NADPH as cofactor by steady state kinetic analysis; format: ADME
[3] = Prodrug conversion in Tris-HCl buffer assessed as Staphylococcus saprophyticus ATCC 15305 Ssap-NtrB-mediated [5-(aziridin-1-yl)-2-hydroxyamino-4-nitrobenzamide] formation after 30 mins by HPLC analysis; format: ADME; details: 0.5 h
Summary of the method: (§1)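 CB1954 (1 mM final) or SN23862 (80 µM) was incubated in degassed 50 mM Tris-Cl pH 7.0, kept anaerobic by nitrogen bubbling, with 50 µg/ml Ssap-NtrB and 3.4 mM NADPH for at least 30 min at 18–20 °C. Reactions were stopped with ice-cold methanol, held at −80 °C, then centrifuged. Products were resolved by reverse-phase C18 HPLC with an acetonitrile–water gradient. Detection was at 260/420 nm, or 390/450 nm for SN23862.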

[4] = Prodrug conversion in sodium phosphate buffer using NADPH as cofactor assessed as Bacillus amyloliquefaciens CAMR 0454 ywrO-mediated reduction by steady state kinetics analysis; format: ADME
[5] = Ratio of apparent Km for Escherichia coli NfsB-mediated prodrug conversion to apparent Km for Staphylococcus saprophyticus ATCC 15305 Ssap-NtrB-mediated prodrug conversion; format: ADME
[6] = Prodrug conversion in Tris-HCl buffer assessed as Staphylococcus saprophyticus ATCC 15305 Ssap-NtrB-mediated [5-(aziridin-1-yl)-4-hydroxyamino-2-nitrobenzamide] formation after 30 mins by HPLC analysis; format: ADME; details: 0.5 h; summary of the method: as §1
[7] = Prodrug conversion in Tris-HCl buffer using NADPH as cofactor assessed as Escherichia coli NfsB-mediated reduction by steady state kinetics analysis; format: ADME; details: for Km: read-out: Km(app)
[8] = Ratio of apparent Kcat to apparent Km for Escherichia coli AzoR-mediated prodrug conversion using NADPH as cofactor by steady state kinetic analysis; format: ADME
[9] = system: Staphylococcus saprophyticus; assay: Activity of Staphylococcus saprophyticus ATCC 15305 Ssap-NtrB assessed as residual activity measured for 10 mins at 3 degC by spectrophotometric analysis
[10] = Prodrug conversion in buffer using NADPH as cofactor assessed as Escherichia coli NfsA-mediated reduction by steady state kinetics analysis; format: ADME
[11] = Ratio of apparent Kcat to apparent Km for Escherichia coli NfsB-mediated prodrug conversion using NADPH as cofactor by steady state kinetics analysis; format: ADME
[12] = Ratio of apparent Kcat to apparent Km for Escherichia coli NfsA-mediated prodrug conversion using NADPH as cofactor by steady state kinetic analysis; format: ADME
[13] = Prodrug conversion in buffer using NADPH as cofactor assessed as Escherichia coli AzoR-mediated reduction by steady state kinetics analysis; format: ADME
[14] = Prodrug conversion in buffer using NADH as cofactor assessed as Escherichia coli AzoR-mediated reduction by steady state kinetics analysis; format: ADME
[15] = Ratio of apparent Kcat to apparent Km for Staphylococcus saprophyticus ATCC 15305 Ssap-NtrB-mediated reduction by steady state kinetics analysis; format: ADME
Summary of the method: (§2)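 Steady-state kinetics with purified His6-Ssap-NtrB used CB1954 at 0.05–4 mM or a series of SN23862 concentrations in 50 mM Tris-Cl pH 7.0 containing 4% DMSO. Parameters came from nonlinear Michaelis–Menten fitting. One unit is defined as 1 µmol substrate converted per min, and specific activity was expressed per mg active enzyme.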

[16] = Ratio of apparent Kcat to apparent Km for Escherichia coli AzoR-mediated prodrug conversion using NADH as cofactor by steady state kinetic analysis; format: ADME
[17] = Prodrug conversion in Tris-HCl buffer using NADH as cofactor assessed as Escherichia coli NfsB-mediated reduction by steady state kinetics analysis; format: ADME; details: for Km: read-out: Km(app)
[18] = Prodrug conversion in Tris-HCl buffer assessed as Staphylococcus saprophyticus ATCC 15305 Ssap-NtrB-mediated reduction by steady state kinetics analysis; format: ADME; details: for Km: read-out: Km(app); summary of the method: as §2
[19] = Ratio of apparent Kcat to apparent Km for Escherichia coli NfsB-mediated prodrug conversion using NADH as cofactor by steady state kinetics analysis; format: ADME
[20] = Ratio of apparent Kcat/apparent Km for Escherichia coli NfsB to apparent Kcat/apparent Km for Staphylococcus saprophyticus ATCC 15305 Ssap-NtrB; format: ADME
[21] = Prodrug conversion in sodium phosphate buffer using NAD(P)H as cofactor assessed as Bacillus amyloliquefaciens CAMR 0454 ywrO-mediated reduction by steady state kinetics analysis; format: ADME
[22] = Prodrug conversion in Tris-HCl buffer assessed as Staphylococcus saprophyticus ATCC 15305 Ssap-NtrB-mediated reduction after 30 mins by HPLC analysis; format: ADME; details: 0.5 h; summary of the method: as §1

Compound	Activity [1]	Kcat(app) [7]	Km [7]	Activity [9]	Kcat/Km [11]	Kcat/Km [15]	Kcat(app) [17]	Km [17]	Kcat(app) [18]	Km [18]	Kcat/Km [19]	further results
NC(=O)c1cc(N2CC2)c([N+](=O)[O-])cc1[N+](=O)[O-] [TRETAZICAR]	55%	26 s⁻¹	3600 µM	55%	7300 M⁻¹ s⁻¹	2120 M⁻¹ s⁻¹	62 s⁻¹	11000 µM	2.26 s⁻¹	1070 µM	5600 M⁻¹ s⁻¹	Kcat/Km [2]: 13268 M⁻¹ s⁻¹; Drug metabolism [3]: Active; Kcat(app) [4]: 8.2 s⁻¹; Km ([4]; read-out: Km(app)): 618 µM; Ratio [5]: 20; Drug metabolism [6]: Active; Kcat/Km [8]: 110 M⁻¹ s⁻¹; Kcat(app) [10]: 16 s⁻¹; Km ([10]; read-out: Km(app)): 220 µM; Kcat/Km [12]: 73000 M⁻¹ s⁻¹; Kcat(app) [13]: 0.15 s⁻¹; Km ([13]; read-out: Km(app)): 1400 µM; Kcat(app) [14]: 0.15 s⁻¹; Km ([14]; read-out: Km(app)): 6600 µM; Kcat/Km [16]: 23 M⁻¹ s⁻¹
NC(=O)N/N=C/c1ccc([N+](=O)[O-])o1 [NITROFURAZONE]		10.5 s⁻¹	170 µM		61764 M⁻¹ s⁻¹	44180 M⁻¹ s⁻¹	10.7 s⁻¹	160 µM	2.2 s⁻¹	49.8 µM	66875 M⁻¹ s⁻¹	Ratio [20]: 1.4
NC(=O)c1cc(N(CCCl)CCCl)c([N+](=O)[O-])cc1[N+](=O)[O-]	60%			60%		9350 M⁻¹ s⁻¹			0.77 s⁻¹	82.4 µM		Drug metabolism [21]: Not Active; Drug metabolism [22]: Active
